We go through 29 compounds from ChEMBL document CHEMBL4680371, “Design and Structure-Activity Relationship of a Potent Furin Inhibitor Derived from Influenza Hemagglutinin” (ACS Med Chem Lett, 2021).

Broadly, the Ki is the dissociation constant of the complex between target and ligand, obtained from inhibition or displacement.

Where a SMILES comes first, the peptide text is derived from it.

Furin, sequence (P09958 whole entry): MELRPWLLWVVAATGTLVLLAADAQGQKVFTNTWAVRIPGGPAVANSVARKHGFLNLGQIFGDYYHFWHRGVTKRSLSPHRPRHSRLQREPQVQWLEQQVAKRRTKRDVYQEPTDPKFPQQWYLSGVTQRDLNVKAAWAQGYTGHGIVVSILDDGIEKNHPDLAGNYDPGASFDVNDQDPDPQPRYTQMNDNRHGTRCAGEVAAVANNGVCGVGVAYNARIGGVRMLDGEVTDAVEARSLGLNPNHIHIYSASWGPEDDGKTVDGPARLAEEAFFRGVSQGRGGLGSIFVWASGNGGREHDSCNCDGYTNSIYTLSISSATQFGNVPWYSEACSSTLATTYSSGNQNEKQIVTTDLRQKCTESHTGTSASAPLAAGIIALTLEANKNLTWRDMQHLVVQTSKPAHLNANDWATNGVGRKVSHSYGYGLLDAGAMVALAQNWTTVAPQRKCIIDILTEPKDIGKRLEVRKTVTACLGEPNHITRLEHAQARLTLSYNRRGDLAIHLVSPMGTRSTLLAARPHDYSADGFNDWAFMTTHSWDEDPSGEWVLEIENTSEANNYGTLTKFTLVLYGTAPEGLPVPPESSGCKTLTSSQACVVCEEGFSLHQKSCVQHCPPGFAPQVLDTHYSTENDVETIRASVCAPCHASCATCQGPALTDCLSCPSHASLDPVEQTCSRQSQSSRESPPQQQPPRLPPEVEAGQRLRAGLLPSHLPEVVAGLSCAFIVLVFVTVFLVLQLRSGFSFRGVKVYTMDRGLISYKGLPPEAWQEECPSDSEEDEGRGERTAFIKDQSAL

This assay deals with Furin (Homo sapiens, UniProt P09958). As to the kind of experiment: Inhibition of recombinant soluble human furin using pyroGlu-Arg-Thr-Lys-Arg-methyl-coumaryl-7-amide as substrate measured after 1 hr. The method, boiled down:
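Soluble human recombinant furin was tested in a competitive kinetic assay. Ki is reported as the mean ± SD of at least two independent experiments.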
Take `CC(=O)N[C@@H](CCCNC(=N)N)C(=O)N[C@@H](C)C(=O)N[C@@H](CCCNC(=N)N)C(=O)N[C@@H](CO)C(=O)N[C@@H](CCCNC(=N)N)C(=O)N[C@@H](CCCCN)C(=O)N[C@@H](CCCCN)C(=O)N[C@@H](CCCNC(=N)N)C(=O)N[C@H](C(N)=O)[C@@H](C)O`: the Ki came out at 0.009 µM.
For the compound `CC(=O)N[C@@H](CCCNC(=N)N)C(=O)N[C@@H](C)C(=O)N1CCC[C@H]1C(=O)N[C@@H](CCCNC(=N)N)C(=O)N[C@@H](CCCNC(=N)N)C(=O)N[C@@H](CCCCN)C(=O)N[C@@H](CCCCN)C(=O)N[C@@H](CCCNC(=N)N)C(=O)N[C@H](C(N)=O)[C@@H](C)O`, the Ki was 0.021 µM.
`CC(=O)N[C@@H](C)C(=O)N[C@@H](Cc1c[nH]c2ccccc12)C(=O)N[C@@H](CCCNC(=N)N)C(=O)N[C@@H](CCCNC(=N)N)C(=O)N[C@@H](CCCNC(=N)N)C(=O)N[C@@H](CCCCN)C(=O)N[C@@H](CCCCN)C(=O)N[C@@H](CCCNC(=N)N)C(=O)N[C@H](C(N)=O)[C@@H](C)O` (Ac-AWRRRKKRT-NH2): the Ki stood at 0.03 µM.
To `CC(=O)N[C@@H](CC(C)C)C(=O)N[C@@H](C)C(=O)N[C@@H](CCCNC(=N)N)C(=O)N[C@@H](CCCNC(=N)N)C(=O)N[C@@H](CCCNC(=N)N)C(=O)N[C@@H](CCCCN)C(=O)N[C@@H](CCCCN)C(=O)N[C@@H](CCCNC(=N)N)C(=O)N[C@H](C(N)=O)[C@@H](C)O` belongs 0.012 µM; to `CC(=O)N[C@@H](CCCNC(=N)N)C(=O)N[C@@H](CCC(=O)O)C(=O)N[C@@H](CCCNC(=N)N)C(=O)N[C@@H](CCCNC(=N)N)C(=O)N[C@@H](CCCNC(=N)N)C(=O)N[C@@H](CCCCN)C(=O)N[C@@H](CCCCN)C(=O)N[C@@H](CCCNC(=N)N)C(=O)N[C@H](C(N)=O)[C@@H](C)O`, 0.024 µM.
`CSCC[C@H](NC(=O)[C@H](C)NC(=O)[C@H](CCCNC(=N)N)NC(C)=O)C(=O)N[C@@H](CCCNC(=N)N)C(=O)N[C@@H](CCCNC(=N)N)C(=O)N[C@@H](CCCCN)C(=O)N[C@@H](CCCCN)C(=O)N[C@@H](CCCNC(=N)N)C(=O)N[C@H](C(N)=O)[C@@H](C)O`: the Ki was 0.031 µM.
On to `CC[C@H](C)[C@@H](NC(=O)[C@H](CCCNC(=N)N)NC(=O)[C@H](C)NC(=O)[C@H](CCCNC(=N)N)NC(C)=O)C(=O)N[C@@H](CCCNC(=N)N)C(=O)N[C@@H](CCCCN)C(=O)N[C@@H](CCCCN)C(=O)N[C@@H](CCCNC(=N)N)C(=O)N[C@H](C(N)=O)[C@@H](C)O`, for which the Ki was 0.24 µM.
To `CC[C@H](C)[C@H](NC(=O)[C@H](CCCNC(=N)N)NC(=O)[C@H](C)NC(=O)[C@@H](NC(C)=O)C(C)C)C(=O)N[C@@H](CCCNC(=N)N)C(=O)N[C@@H](CCCCN)C(=O)N[C@@H](CCCCN)C(=O)N[C@@H](CCCNC(=N)N)C(=O)N[C@H](C(N)=O)[C@@H](C)O` (Ac-VARIRKKRT-NH2) belongs 0.01 µM; to `CC[C@H](NC(=O)[C@H](CCCNC(=N)N)NC(=O)[C@H](C)NC(=O)[C@H](CO)NC(C)=O)C(=O)N[C@@H](CCCNC(=N)N)C(=O)N[C@@H](CCCCN)C(=O)N[C@@H](CCCCN)C(=O)N[C@@H](CCCNC(=N)N)C(=O)N[C@H](C(N)=O)[C@@H](C)O`, 0.011 µM; to `CC[C@H](NC(=O)[C@H](CCCNC(=N)N)NC(=O)[C@H](C)NC(=O)[C@H](CCCNC(=N)N)NC(C)=O)C(=O)N[C@@H](CCCNC(=N)N)C(=O)N[C@@H](CCCCN)C(=O)N[C@@H](CCCCN)C(=O)N[C@@H](CCCNC(=N)N)C(=O)N[C@H](C(N)=O)[C@@H](C)O`, 0.011 µM.
As to `CC(=O)N[C@@H](CCCNC(=N)N)C(=O)N[C@@H](CCCCN)C(=O)N[C@@H](CCCNC(=N)N)C(=O)N[C@@H](CCCNC(=N)N)C(=O)N[C@@H](CCCNC(=N)N)C(=O)N[C@@H](CCCCN)C(=O)N[C@@H](CCCCN)C(=O)N[C@@H](CCCNC(=N)N)C(=O)N[C@H](C(N)=O)[C@@H](C)O`, the Ki was determined as 0.016 µM.
For `CC(=O)N[C@@H](CCCNC(=N)N)C(=O)N[C@@H](C)C(=O)N[C@@H](CCCCN)C(=O)N[C@@H](CCCNC(=N)N)C(=O)N[C@@H](CCCNC(=N)N)C(=O)N[C@@H](CCCCN)C(=O)N[C@@H](CCCCN)C(=O)N[C@@H](CCCNC(=N)N)C(=O)N[C@H](C(N)=O)[C@@H](C)O`, the Ki turned out to be 0.015 µM.
Turning to `CC(=O)N[C@@H](CCCNC(=N)N)C(=O)N[C@H](C(=O)N[C@@H](CCCNC(=N)N)C(=O)N[C@@H](CCCNC(=N)N)C(=O)N[C@@H](CCCNC(=N)N)C(=O)N[C@@H](CCCCN)C(=O)N[C@@H](CCCCN)C(=O)N[C@@H](CCCNC(=N)N)C(=O)N[C@H](C(N)=O)[C@@H](C)O)[C@@H](C)O`, the Ki was 0.016 µM.
To `CC(=O)N[C@@H](CCCNC(=N)N)C(=O)N[C@@H](C)C(=O)N[C@@H](CC(C)C)C(=O)N[C@@H](CCCNC(=N)N)C(=O)N[C@@H](CCCNC(=N)N)C(=O)N[C@@H](CCCCN)C(=O)N[C@@H](CCCCN)C(=O)N[C@@H](CCCNC(=N)N)C(=O)N[C@H](C(N)=O)[C@@H](C)O` belongs 0.014 µM; to `CCCC[C@H](NC(=O)[C@H](CCCNC(=N)N)NC(=O)[C@H](C)NC(=O)[C@H](CCCNC(=N)N)NC(C)=O)C(=O)N[C@@H](CCCNC(=N)N)C(=O)N[C@@H](CCCCN)C(=O)N[C@@H](CCCCN)C(=O)N[C@@H](CCCNC(=N)N)C(=O)N[C@H](C(N)=O)[C@@H](C)O`, 0.019 µM.
For `CC(=O)N[C@@H](CCCNC(=N)N)C(=O)N[C@@H](C)C(=O)N[C@@H](CCCNC(=N)N)C(=O)N[C@@H](CCC(=O)O)C(=O)N[C@@H](CCCNC(=N)N)C(=O)N[C@@H](CCCCN)C(=O)N[C@@H](CCCCN)C(=O)N[C@@H](CCCNC(=N)N)C(=O)N[C@H](C(N)=O)[C@@H](C)O`, the Ki worked out at 0.055 µM.
Turning to `CC[C@H](C)[C@H](NC(=O)[C@H](CCCNC(=N)N)NC(=O)[C@H](C)NC(=O)[C@@H](NC(C)=O)[C@@H](C)O)C(=O)N[C@@H](CCCNC(=N)N)C(=O)N[C@@H](CCCCN)C(=O)N[C@@H](CCCCN)C(=O)N[C@@H](CCCNC(=N)N)C(=O)N[C@H](C(N)=O)[C@@H](C)O` (Ac-TARIRKKRT-NH2), the Ki was 0.011 µM.
For the compound `CC(=O)N[C@@H](Cc1ccc(O)cc1)C(=O)N[C@@H](C)C(=O)N[C@@H](CCCNC(=N)N)C(=O)N[C@@H](CCCNC(=N)N)C(=O)N[C@@H](CCCNC(=N)N)C(=O)N[C@@H](CCCCN)C(=O)N[C@@H](CCCCN)C(=O)N[C@@H](CCCNC(=N)N)C(=O)N[C@H](C(N)=O)[C@@H](C)O`, the Ki worked out at 0.018 µM.
As for `CC(=O)N[C@@H](CC(N)=O)C(=O)N[C@@H](C)C(=O)N[C@@H](CCCNC(=N)N)C(=O)N[C@@H](CCCNC(=N)N)C(=O)N[C@@H](CCCNC(=N)N)C(=O)N[C@@H](CCCCN)C(=O)N[C@@H](CCCCN)C(=O)N[C@@H](CCCNC(=N)N)C(=O)N[C@H](C(N)=O)[C@@H](C)O`, the Ki came out at 0.012 µM.
As for `CSCC[C@H](NC(=O)[C@H](CCCNC(=N)N)NC(=O)[C@H](C)NC(=O)[C@H](CCCNC(=N)N)NC(C)=O)C(=O)N[C@@H](CCCNC(=N)N)C(=O)N[C@@H](CCCCN)C(=O)N[C@@H](CCCCN)C(=O)N[C@@H](CCCNC(=N)N)C(=O)N[C@H](C(N)=O)[C@@H](C)O`, the Ki worked out at 0.016 µM.
For `CSCC[C@H](NC(=O)[C@H](CCCNC(=N)N)NC(C)=O)C(=O)N[C@@H](CCCNC(=N)N)C(=O)N[C@@H](CCCNC(=N)N)C(=O)N[C@@H](CCCNC(=N)N)C(=O)N[C@@H](CCCCN)C(=O)N[C@@H](CCCCN)C(=O)N[C@@H](CCCNC(=N)N)C(=O)N[C@H](C(N)=O)[C@@H](C)O`, the Ki stood at 0.038 µM.
As to `CC(=O)N[C@@H](CCCNC(=N)N)C(=O)N[C@@H](C)C(=O)N[C@@H](CCCNC(=N)N)C(=O)N[C@@H](Cc1ccc(O)cc1)C(=O)N[C@@H](CCCNC(=N)N)C(=O)N[C@@H](CCCCN)C(=O)N[C@@H](CCCCN)C(=O)N[C@@H](CCCNC(=N)N)C(=O)N[C@H](C(N)=O)[C@@H](C)O`, the Ki was found to be 0.035 µM.
Take `CC[C@H](C)[C@H](NC(C)=O)C(=O)N[C@@H](C)C(=O)N[C@@H](CCCNC(=N)N)C(=O)N[C@@H](CCCNC(=N)N)C(=O)N[C@@H](CCCNC(=N)N)C(=O)N[C@@H](CCCCN)C(=O)N[C@@H](CCCCN)C(=O)N[C@@H](CCCNC(=N)N)C(=O)N[C@H](C(N)=O)[C@@H](C)O`: the Ki is 0.011 µM.
To `CC(=O)N[C@@H](CCCNC(=N)N)C(=O)N[C@@H](C)C(=O)N[C@@H](CC(=O)O)C(=O)N[C@@H](CCCNC(=N)N)C(=O)N[C@@H](CCCNC(=N)N)C(=O)N[C@@H](CCCCN)C(=O)N[C@@H](CCCCN)C(=O)N[C@@H](CCCNC(=N)N)C(=O)N[C@H](C(N)=O)[C@@H](C)O` belongs 0.27 µM.
For `CC(=O)N[C@@H](CCCNC(=N)N)C(=O)N[C@@H](C)C(=O)N[C@H](C(=O)N[C@@H](CCCNC(=N)N)C(=O)N[C@@H](CCCNC(=N)N)C(=O)N[C@@H](CCCCN)C(=O)N[C@@H](CCCCN)C(=O)N[C@@H](CCCNC(=N)N)C(=O)N[C@H](C(N)=O)[C@@H](C)O)[C@@H](C)O`, the inhibition constant Ki came to 0.028 µM.
With `CC(=O)N[C@@H](CCCNC(=N)N)C(=O)N[C@@H](CC(=O)O)C(=O)N[C@@H](CCCNC(=N)N)C(=O)N[C@@H](CCCNC(=N)N)C(=O)N[C@@H](CCCNC(=N)N)C(=O)N[C@@H](CCCCN)C(=O)N[C@@H](CCCCN)C(=O)N[C@@H](CCCNC(=N)N)C(=O)N[C@H](C(N)=O)[C@@H](C)O`, the Ki is 0.033 µM.
Turning to `CC(=O)N[C@@H](CCCNC(=N)N)C(=O)N[C@@H](C)C(=O)N[C@@H](Cc1ccc(O)cc1)C(=O)N[C@@H](CCCNC(=N)N)C(=O)N[C@@H](CCCNC(=N)N)C(=O)N[C@@H](CCCCN)C(=O)N[C@@H](CCCCN)C(=O)N[C@@H](CCCNC(=N)N)C(=O)N[C@H](C(N)=O)[C@@H](C)O`, the Ki stood at 0.048 µM.
To `CC(=O)N[C@@H](C)C(=O)N[C@@H](C)C(=O)N[C@@H](CCCNC(=N)N)C(=O)N[C@@H](CCCNC(=N)N)C(=O)N[C@@H](CCCNC(=N)N)C(=O)N[C@@H](CCCCN)C(=O)N[C@@H](CCCCN)C(=O)N[C@@H](CCCNC(=N)N)C(=O)N[C@H](C(N)=O)[C@@H](C)O` belongs 0.011 µM.
For the compound `CC(=O)N[C@@H](CCCNC(=N)N)C(=O)N[C@@H](CC(N)=O)C(=O)N[C@@H](CCCNC(=N)N)C(=O)N[C@@H](CCCNC(=N)N)C(=O)N[C@@H](CCCNC(=N)N)C(=O)N[C@@H](CCCCN)C(=O)N[C@@H](CCCCN)C(=O)N[C@@H](CCCNC(=N)N)C(=O)N[C@H](C(N)=O)[C@@H](C)O`, the Ki stood at 0.02 µM.
